Test results: ChEMBL document CHEMBL2424551, “Synthesis, in vitro evaluation and molecular modelling of naphthalimide analogue as anticancer agents” (2013)
Calls of active or inactive are those of the source. No cut-off for these calls is given here.

Tested on: DNA
Test: Binding affinity to calf thymus DNA assessed as DNA intercalation at 50 uM by fluorescence spectrophotometry
Type: nucleic-acid assay
Settings: Bos taurus
Summary of the method: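 Fluorescence titration: increasing ct-DNA added to compound in phosphate buffer (pH 7.0); decrease in emission band at 500 nm monitored; binding constant derived from titration data by Benesi–Hildebrand method.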

**Q.** With CN(C)CCN1C(=O)c2cccc3cc(N)cc(c23)C1=O as the molecule, how does the Activity read?
**A.** Active
